# Source: PubChem BioAssay
# Arbovirus inh: antivirals against arbovirus infection, primary screen, cell-based, full library, 10K replicate subset; arbovirus infection cell-based antiviral screen; inhibition, % at 10 µM; 200,000 tested, 0.37% active; in the data active = inhibition above about 30%
# Wee1 degr inh: Wee1 degradation inhibitors, primary screen, cell-based, HeLa, Wee1K328M-luciferase, luminescence | HeLa Luc-Wee1K328M stability; 100% = proteasome inhibitor MG132 effect | reporter increase, % at 5 µM | 220,000 tested, 1.2% active;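 active = activation above the mean of all tested compounds plus 3 SD, set per screening run, cut at about 8.8% in these data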;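 also: cells exposed to compound for 20 h before luminescence read; 0% = DMSO alone and 100% = MG132 at 30 µM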
# CHOP inh: inhibitors of CHOP promoter induction, primary screen, cell-based, unfolded protein response, luciferase reporter | CHO-K1 CHOP-promoter luciferase, tunicamycin-induced, 15-18 h | inhibition, % at 10 µM | 220,000 tested, 3.8% active | AID 2732, 2010;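 active = compounds that reduced the stress-induced luciferase reporter signal by more than about 70% of percent inhibition, limit read from the data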;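 also: 0% = tunicamycin plus vehicle and 100% = wells without tunicamycin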
# Lmaj promast: Leishmania major promastigote growth inhibition, primary screen; AID 1063, 2008; 200,000 tested, 9% active; Leishmania major promastigotes, resazurin fluorescence viability; inhibition, % at 10 µM;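 also: promastigotes grown with compound for 44 hours at 28 °C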
# Rad51 HR inh: human RAD51 strand exchange inhibitors, primary screen, biochemical, fluorescence | DNA repair protein RAD51 homolog 1 (Homo sapiens), Q06609 | hRad51 DNA strand exchange, fluorescence dequenching | inhibition, % at 10 µM | 200,000 tested, 0.085% active;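 active = inhibition above 40% at the single screening dose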;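 also: 0% = DMSO control wells and 100% = blanks with heterologous ssDNA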
# Target sequence (Q06609 whole entry, looked up): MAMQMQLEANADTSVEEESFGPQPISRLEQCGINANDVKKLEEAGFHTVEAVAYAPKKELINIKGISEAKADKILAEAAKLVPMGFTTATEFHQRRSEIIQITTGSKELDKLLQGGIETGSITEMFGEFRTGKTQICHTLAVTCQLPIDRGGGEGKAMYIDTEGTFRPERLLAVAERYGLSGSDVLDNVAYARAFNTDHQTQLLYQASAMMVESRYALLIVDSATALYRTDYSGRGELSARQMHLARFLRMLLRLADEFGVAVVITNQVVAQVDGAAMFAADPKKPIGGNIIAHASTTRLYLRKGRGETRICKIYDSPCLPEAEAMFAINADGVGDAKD
#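 Material: hRad51 filaments on single-stranded DNA; Reagent: Donor/quencher-labelled 47-bp dsDNA substrate; Compound: 10 µM final, single point; Schedule: 37 °C 15-min filament assembly, 30-min compound preincubation, 15-min exchange; Technique: FRET fluorescence, excitation 485 nm, emission 520 nm; Benchmarks: control wells and blank wells on each plate.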
# PKD1 kinase inh: inhibitors of human PKD1 kinase, biochemical, fluorescence polarization; Serine/threonine-protein kinase D1 (Homo sapiens), Q15139; PKD1 kinase fluorescence polarization assay; inhibition, % (test concentration not listed); 200,000 tested, 0.056% active; AID 797, 2007
# Wee1 stab conf: Wee1 degradation inhibitors, confirmation, cell-based, HeLa, Wee1K328M-luciferase, luminescence, triplicate; shares compounds with Wee1 degr inh; HeLa Luc-Wee1K328M degradation; vehicle 0%, proteasome-blocked wells 100%; activation, % at 5 µM; 1,100 tested, 4% active; AID 1410, 2008; in the data active = activation above about 8.9%
# An asterisk follows results filed as active; . = no result shown. A selection: hits, their analogues and other compounds. The true share with any hit is near 12%. Rule as the data show it, unless noted: active = inhibition above about 50%; inactive = the rest.
SMILES,Arbovirus inh,Wee1 degr inh,CHOP inh,Lmaj promast,Rad51 HR inh,PKD1 kinase inh,Wee1 stab conf
COc1ccc2cc(C3CC(c4ccco4)=NN3S(=O)(=O)c3ccccc3)c(Cl)nc2c1 (stereo unspecified),-5,16*,5,31,-2,-5,1
CCCCOC(=O)c1ccccc1N1C(=O)C2C3CCC(C3)C2C1=O (stereo unspecified),-2,12*,13,-3,12,-5,-2
COc1ccccc1NC(=O)CNC(=O)c1ccc(F)cc1,5,11*,23,-5,4,-2,1
CCC1=NN2C(=N)/C(=C\c3cccn3-c3ccc(Br)cc3)C(=O)N=C2S1,14,0,-8,-10,0,5,.
CCOCCCNC(=S)Nc1ccc(S(N)(=O)=O)cc1,9,13*,9,-5,5,-11,2
CN(CCOc1ccccc1)C(=O)c1cc([N+](=O)[O-])cc([N+](=O)[O-])c1,1,17*,-5,26,8,-3,-3
CC(C)c1nnc(SCC(=O)NCc2ccc3c(c2)OCO3)n1C,1,12*,-2,-4,5,-8,-1
O=C(CN1CCN(c2nc(-c3ccccc3)cs2)CC1)NNC(=O)c1ccco1,7,-2,27,-5,8,0,.
O=C(Nc1ccc(OC(F)(F)F)cc1)Nc1cccc([N+](=O)[O-])c1,-30,17*,106*,100*,7,-3,2
COc1cc(/C=N/Nc2ccc(S(N)(=O)=O)cc2[N+](=O)[O-])cc(OC)c1O,.,11*,8,.,12,.,-1
COc1ccc(Cl)cc1N(CC(=O)Nc1ccc2c(c1)OCO2)S(C)(=O)=O,-5,-3,31,13,1,2,.
C=CCOc1c(CNc2ccc(S(N)(=O)=O)cc2)cccc1OC,5,0,19,-5,10,7,.
N=C(N)c1ccc(/C=C/c2ccc(C(=N)N)cc2O)cc1,.,6,12,.,-5,.,.
Cn1c2c(c(=O)n(C)c1=O)C(CC(=O)Nc1ccc(F)cc1)C(=O)N2 (stereo unspecified),2,11*,4,-4,29,-3,0
C/C(=N\N=c1/sc2ccccc2n1C)c1ccc(N2CCOCC2)cc1,2,14*,6,4,-1,-1,1
O=C(NCCOc1nc(N2CCCCC2)nc(N2CCCCC2)n1)Nc1ccccc1,1,-1,63,37,-10,4,.
COc1cc2c(cc1OC)CN(C(=S)NC(=O)c1ccccc1)CC2,-4,3,5,0,-10,-4,.
CCN(CC)C(=O)Cn1cnc2sc(C(=O)Nc3cc(OC)c(OC)c(OC)c3)c(C)c2c1=O,5,3,-1,1,2,1,.
Cc1cc(N2CCN(C(c3ccccc3)c3ccc(Cl)cc3)CC2)n2ncnc2n1 (stereo unspecified),-27,12*,33,6,.,-7,-1
Cc1cc2nc(-c3cccc(NC(=O)c4ccc(Br)o4)c3C)oc2cc1C,-2,14*,68,0,-3,-5,0
CC(C)N(c1ccccc1)c1ccc(NC(=O)COC(=O)CCN2C(=O)c3cccc([N+](=O)[O-])c3C2=O)cc1,-28,20*,5,-11,1,-10,-1
Cc1ccc(C(=O)Oc2cccnc2)cc1[N+](=O)[O-],-1,0,4,-6,.,-8,.
Cc1nc2scc(-c3cccs3)c2c(=O)o1,0,-1,1,-4,8,-1,.
c1ccc(CCSc2nccn2-c2ccccc2)cc1,2,1,40,38,3,6,.
COCCOc1cc(NC(=O)CS(=O)(=O)CC(=O)N(C)C)c(Cl)cc1Cl,4,4,7,-4,12,3,.
SMILES,Arbovirus inh,Wee1 degr inh,CHOP inh,Lmaj promast,Rad51 HR inh,PKD1 kinase inh,Wee1 stab conf
Cc1ccc(NC(=O)c2cncc(Br)c2)c(O)c1,39*,12*,2,3,-10,1,1
Cc1cc(C)c2c(N)c(C(=O)C(C)(C)C)sc2n1,-1,13*,-8,97*,1,1,-1
O=c1cc(Nc2ccc3c(c2)OCCO3)[nH]c(=O)n1C1CCCCC1,-21,11*,.,0,-2,-5,11*
FC(F)(F)c1ccc(NC(=S)NCc2ccccc2)cc1,-1,19*,64,1,-3,2,0
CCN1CCN(c2ccc(NC(=O)c3cccc(F)c3)cc2Cl)CC1,-31,-1,1,6,0,-7,.
O=C(CCNS(=O)(=O)c1cccs1)N1CCc2ccccc2C1,5,19*,-24,-7,-13,-11,1
COc1ccc(OC)c(Nc2ncnc3ccccc23)c1,-1,-2,-1,40,-14,0,.
CN1C(=O)C2C(c3ccc(N(C)C)cc3)=NN(Cc3ccccc3)C2C1=O (stereo unspecified),-5,-4,-17,11,-8,-6,.
O=C1C[C@@H](c2ccccc2)Oc2cc(O)cc(O)c21,.,.,.,.,0,.,.
O=C1CC(c2ccccc2)CC(O)=C1C=Nc1ccccc1Cl (stereo unspecified),8,-3,60,-6,.,3,.
CC(C(=O)c1c[nH]c(C(=O)N=CN(C)C)c1)c1ncc(C(F)(F)F)cc1Cl (stereo unspecified),7,14*,20,2,-6,1,2
Cc1ccc(C(=O)N2CCN(c3ccc(Cl)cc3)CC2)cc1,6,2,51,-4,3,1,.
COc1cccc2cc(C(C)N(CCCN3CCOCC3)C(=S)Nc3cc(C)ccc3C)oc12 (stereo unspecified),11,14*,37,40,5,-7,3
O=C(Nc1ccccc1Cl)c1cc[n+](Cc2ccc([N+](=O)[O-])cc2)cc1,-4,-3,28,-3,-1,0,.
c1ccc2[nH]c(NN=C3CCCCCC3)nc2c1,2,17*,-10,75*,3,-2,3
CCN(CC)CCn1c(NC(=O)c2ccc(C(F)(F)F)cc2)nc2ccccc21,-4,13*,47,14,-2,-8,0
CCOc1ccccc1OCCn1ncc2ccc(OC)c(OC)c2c1=O,0,0,-6,5,5,-3,.
COc1ccc(N(CC(=O)Nc2ccc(S(=O)(=O)N3CCCCC3)cc2)S(C)(=O)=O)cc1OC,-2,24*,-22,6,-3,0,0
